For orientation: EC50 means the concentration at which the effect is half-maximal. Higher therefore signals lower potency in that assay. The term IC50 denotes the midpoint of a concentration-inhibition curve. What is called CC50 is the concentration giving 50% cytotoxicity. Low values mean greater toxicity to the cells, high ones lower toxicity to the cells.

The subject of one series is Hepatitis C virus. The experiment in a line: Antiviral activity against HCV in human HBI10A cells by ELISA. The class given is functional, organism-based, Hepacivirus hominis. In short, it runs like this: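 HCV subgenomic replicon-bearing Huh-7-derived HBI10A cells kept in D-MEM + 10% FBS with G418. Compounds from DMSO stocks, diluted in D-MEM, DMSO at most 1%, tested at final 10^3, 10^2, […]. Cell-ELISA for NS3 with anti-NS3 10E5/24 MAb, in triplicate. Parental Huh-7 cells give the background. EC50 from Hill-equation fit of NS3 signal reduction. IFN-α positive control.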
(In general: ELISA stands for enzyme-linked immunosorbent assay.)

Series [1] can be described thus: Cytotoxicity against human HBI10A cells after 20 hrs by MTS assay. Format: cell-based. In outline:
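MTS read-out in HBI10A replicon cells seeded at 1 × 10^4 per 100 µL D-MEM + 5% FBS. After 4 h at 37 °C, compounds added at final 10^3, 10^2, […]. Incubated 20 h at 37 °C, then MTS for a further 4 h. Stopped with 10% SDS; absorbance at 492 nm.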

SMILES strings stand for the structures.

Regarding `O=C(O)c1nc(-c2cccs2)nc(O)c1O`, in the series on Hepatitis C virus, the response was half-maximal at 9.3 µM (EC50) and it took 0.15 µM to reach half-maximal inhibition (IC50).

Compound `COC(=O)C1=C(NCc2ccccc2)C(=O)OC1C` (stereo not drawn) returned an EC50 in the series on Hepatitis C virus of more than 1000 µM. The compound further showed a CC50 at 20 h in series [1] of more than 1000 µM.

Consider `CNC1=C(C(C)=O)C(C)OC1=O` (stereo not drawn), for which, in the series with Hepatitis C virus, a half-maximal response (EC50) required 132 µM. This compound yielded a cytotoxic concentration (CC50) at 20 h in series [1] of 819 µM.

Compound `CNC1=C(C(=O)Nc2ccccc2)C(C)OC1=O` (stereo not drawn) came in with an EC50 in the series with Hepatitis C virus of 19 µM. In series [1], the CC50 at 20 h was more than 1000 µM.

`CNC1=C(C(=O)OC)C(C)OC1=O` (stereo not drawn): a half-maximal response in the series with Hepatitis C virus (EC50) required 525 µM. Moreover, the CC50 at 20 h in series [1] is more than 1000 µM.

Compound `CNC1=C(C(C)=O)COC1=O` displayed an EC50 with Hepatitis C virus of 521 µM. This compound returned a CC50 at 20 h in series [1] of more than 1000 µM.

In the series with Hepatitis C virus, `CNC1=C(C(=O)OC)C(C)OC1O` (stereo not drawn) returned an EC50 of 66 µM. The CC50 at 20 h in series [1] is more than 1000 µM.

In the series on Hepatitis C virus, `CCOC(=O)C1=C(NC)C(=O)OC1C(=O)OCC` (stereo not drawn) registered an EC50 of more than 1000 µM. The CC50 at 20 h in series [1] is more than 1000 µM.

`CNC1=C(c2ccccc2)C(c2ccccc2)OC1=O` (stereo not drawn) gave an EC50 in the series on Hepatitis C virus of 17 µM. Moreover, the midpoint of cytotoxicity in series [1], the CC50 at 20 h, lay at 28 µM.
